Measured values published in ChEMBL document CHEMBL3232960, “Synthesis of novel 1,2,3-triazole/isoxazole functionalized 2H-Chromene derivatives and their cytotoxic activity” (Bioorg Med Chem Lett, 2014).

Key:
Assay type in all cases: functional, cell-based
DU-145 = experiment: Cytotoxicity against human DU145 cells assessed as growth inhibition after 24 hrs by MTT assay; conditions: DU-145, 24 h
Outline: (§1)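 Exponentially growing cells (A549 lung CCL-185, DU145 prostate HTB-81, HeLa cervical CCL-2, MCF7 breast HTB-22) exposed to a range of compound concentrations for 24 h; viability read by MTT. 5-Fluorouracil served as positive control. IC50 taken as concentration giving 50% drop in cell number versus untreated control cultures.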

HeLa = experiment: Cytotoxicity against human HeLa cells assessed as growth inhibition after 24 hrs by MTT assay; outline: as §1
MCF7 = experiment: Cytotoxicity against human MCF7 cells assessed as growth inhibition after 24 hrs by MTT assay; conditions: MCF7, 24 h; outline: as §1
A549 = experiment: Cytotoxicity against human A549 cells assessed as growth inhibition after 24 hrs by MTT assay; conditions: A549, 24 h; outline: as §1

Row | Structure (SMILES) | IC50 (DU-145) [µM] | IC50 (HeLa) [µM] | IC50 (MCF7) [µM] | IC50 (A549) [µM]
1 | CCOC(=O)C1=Cc2ccccc2OC1(OCc1cn(CC(=O)Nc2ccccc2Br)nn1)C(F)(F)F (stereo unspecified) | > 150 | > 150 | > 150 | > 150
2 | CCOC(=O)C1=Cc2ccccc2OC1(OCc1cn(-c2ccccc2)nn1)C(F)(F)F (stereo unspecified) | > 150 | > 150 | > 150 | > 150
3 | CCOC(=O)C1=Cc2ccccc2OC1(OCc1cn(-c2ccc(F)c([N+](=O)[O-])c2)nn1)C(F)(F)F (stereo unspecified) | 13.2 | 15.6 | 16.2 | 11.9
4 | CCOC(=O)C1=Cc2ccccc2OC1(OCc1cn(-c2ccc([N+](=O)[O-])cc2)nn1)C(F)(F)F (stereo unspecified) | > 150 | > 150 | > 150 | > 150
5 | CCOC(=O)C1=Cc2ccccc2OC1(OCc1cn(CC(=O)Nc2ccccc2F)nn1)C(F)(F)F (stereo unspecified) | 33.9 | 49.9 | 42.1 | 50.1
6 | COc1ccc(-c2cc(COC3(C(F)(F)F)Oc4ccccc4C=C3C(=O)O)on2)cc1 (stereo unspecified) | 42 | > 150 | 35.2 | 36.2
7 | O=C(O)C1=Cc2ccccc2OC1(OCc1cc(-c2ccc([N+](=O)[O-])cc2)no1)C(F)(F)F (stereo unspecified) | 100 | > 150 | > 150 | > 150
8 | CCOC(=O)C1=Cc2ccccc2OC1(OCc1cc(-c2ccc3ccccc3c2)no1)C(F)(F)F (stereo unspecified) | 71.8 | > 150 | 65.4 | > 150
9 | O=C(O)C1=Cc2ccccc2OC1(OCc1cc(-c2ccc3ccccc3c2)no1)C(F)(F)F (stereo unspecified) | 140 | > 150 | > 150 | > 150
10 | Cc1ccc(-c2cc(COC3(C(F)(F)F)Oc4ccccc4C=C3C(=O)O)on2)cc1 (stereo unspecified) | 41.4 | 33.4 | 30.1 | 51.2
11 | CCOC(=O)C1=Cc2ccccc2OC1(OCc1cn(-c2ccc(F)c(Cl)c2)nn1)C(F)(F)F (stereo unspecified) | 21.5 | 22.7 | 25.3 | 26.3
12 | CCOC(=O)C1=Cc2ccccc2OC1(OCc1cn(-c2cccc(C(F)(F)F)c2)nn1)C(F)(F)F (stereo unspecified) | > 150 | > 150 | > 150 | > 150
13 | CCOC(=O)C1=Cc2ccccc2OC1(OCc1cn(CC(=O)NC2CCCCC2)nn1)C(F)(F)F (stereo unspecified) | 10.2 | 11.4 | 12.1 | 9.9
14 | CCOC(=O)C1=Cc2ccccc2OC1(OCc1cn(CC(=O)Nc2ccc(I)cc2Cl)nn1)C(F)(F)F (stereo unspecified) | 24.4 | 26.1 | 28.1 | 22.3
15 | O=C(O)C1=Cc2ccccc2OC1(OCc1cc(-c2ccc(F)cc2)no1)C(F)(F)F (stereo unspecified) | 168 | > 150 | 64.2 | > 150
16 | CCOC(=O)C1=Cc2ccccc2OC1(OCc1cc(-c2ccc(OC)cc2)no1)C(F)(F)F (stereo unspecified) | > 150 | > 150 | > 150 | > 150
17 | CCOC(=O)C1=Cc2ccccc2OC1(OCc1cn(-c2cccc(OC)c2)nn1)C(F)(F)F (stereo unspecified) | > 150 | > 150 | > 150 | > 150

Row | Structure (SMILES) | IC50 (DU-145) [µM] | IC50 (HeLa) [µM] | IC50 (MCF7) [µM] | IC50 (A549) [µM]
18 | CCOC(=O)C1=Cc2ccccc2OC1(OCc1cc(-c2cccc(C(F)(F)F)c2)no1)C(F)(F)F (stereo unspecified) | 57.3 | 21.4 | 22.1 | 48.6
19 | O=C(O)C1=Cc2ccccc2OC1(OCc1cc(-c2cccc(C(F)(F)F)c2)no1)C(F)(F)F (stereo unspecified) | 155 | > 150 | > 150 | > 150
20 | CCOC(=O)C1=Cc2ccccc2OC1(OCc1cc(-c2ccc(F)cc2)no1)C(F)(F)F (stereo unspecified) | 53.5 | 42.3 | 48.2 | 35.5
21 | CCCCCCCCn1cc(COC2(C(F)(F)F)Oc3ccccc3C=C2C(=O)OCC)nn1 (stereo unspecified) | > 150 | > 150 | > 150 | > 150
22 | O=C(O)C1=Cc2ccccc2OC1(OCc1cc(-c2ccc(F)cc2F)no1)C(F)(F)F (stereo unspecified) | > 150 | > 150 | > 150 | > 150
23 | CCOC(=O)C1=Cc2ccccc2OC1(OCc1cc(-c2ccc(C)cc2)no1)C(F)(F)F (stereo unspecified) | > 150 | > 150 | > 150 | > 150
24 | CCOC(=O)C1=Cc2ccccc2OC1(OCc1cn(CC(=O)Nc2ccc(OC)cc2)nn1)C(F)(F)F (stereo unspecified) | 32.7 | 31.9 | 28.1 | 29.4
25 | CCOC(=O)C1=Cc2ccccc2OC1(OCc1cn(-c2ccc(C)cc2)nn1)C(F)(F)F (stereo unspecified) | 30.2 | 25.1 | 26.7 | 19.7
26 | CCOC(=O)C1=Cc2ccccc2OC1(OCc1cc(-c2ccc([N+](=O)[O-])cc2)no1)C(F)(F)F (stereo unspecified) | > 150 | > 150 | > 150 | > 150
27 | CCOC(=O)C1=Cc2ccccc2OC1(OCc1cn(CC(=O)Nc2cccc(F)c2)nn1)C(F)(F)F (stereo unspecified) | > 150 | > 150 | > 150 | > 150
28 | O=c1[nH]cc(F)c(=O)[nH]1 [FLUOROURACIL] | 1.9 | 1.8 | 1.8 | 1.9
29 | CCOC(=O)C1=Cc2ccccc2OC1(OCc1cc(-c2ccc(Br)cc2)no1)C(F)(F)F (stereo unspecified) | 71.7 | 52.3 | > 150 | > 150
30 | CCOC(=O)C1=Cc2ccccc2OC1(OCc1cn(-c2ccc(F)cc2)nn1)C(F)(F)F (stereo unspecified) | 8.9 | 8.4 | 9.1 | 7.3
31 | CCOC(=O)C1=Cc2ccccc2OC1(OCc1cn(CC(=O)Nc2cccc(Cl)c2)nn1)C(F)(F)F (stereo unspecified) | 10.1 | 12.3 | 11.6 | 12.8
32 | CCOC(=O)C1=Cc2ccccc2OC1(OCc1cc(-c2ccc(F)cc2F)no1)C(F)(F)F (stereo unspecified) | > 150 | > 150 | > 150 | > 150
33 | CCOC(=O)C1=Cc2ccccc2OC1(OCc1cc(-c2ccc(Cl)cc2)no1)C(F)(F)F (stereo unspecified) | 18.2 | 12.3 | 18.2 | 19.1
34 | CCOC(=O)C1=Cc2ccccc2OC1(OCc1cn(CC(=O)Nc2ccc(C)cc2)nn1)C(F)(F)F (stereo unspecified) | > 150 | 67.4 | > 150 | 54.3
